Here are results for one compound from ChEMBL document CHEMBL4351017, “Selenocoumarins as new multitarget antiproliferative agents: Synthesis, biological evaluation and in silico calculations” (Eur J Med Chem, 2019).

The test system of data set [1] is A549. Description: Antiproliferative activity against human A549 cells assessed as growth inhibition measured after 48 hrs by sulforhodamine B assay. The class given is functional. Conditions: A549, 48 h. An outline of the steps: (§1)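 NCI protocol with minor modifications. DMSO stocks at 40 mM. Cells exposed for 48 h to serial decimal dilutions, 0.001–100 µM. GI50 in µM from at least two independent experiments, with SD.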
On the technique in general: Sulforhodamine B stains cellular protein and so reports cell mass.

The test system of data set [2] is HBL-100. The experiment in a line: Antiproliferative activity against human HBL100 cells assessed as growth inhibition measured after 48 hrs by sulforhodamine B assay. The class given is functional. Conditions: HBL-100, 48 h. The procedure, abridged: as §1
The subject of data set [3] is HeLa. Description: Antiproliferative activity against human HeLa cells assessed as growth inhibition measured after 48 hrs by sulforhodamine B assay. The class given is functional. An outline of the steps: as §1
The subject of data set [4] is T47D. Description: Antiproliferative activity against human T47D cells assessed as growth inhibition measured after 48 hrs by sulforhodamine B assay. The class given is functional. The procedure, abridged: as §1
Data set [5] deals with WiDr. The experiment in a line: Antiproliferative activity against human WiDr cells assessed as growth inhibition measured after 48 hrs by sulforhodamine B assay. The class given is functional. The procedure, abridged: as §1
A short description of data set [6]: Cytotoxicity against human hTERT-BJ cells assessed as growth inhibition measured after 48 hrs by sulforhodamine B assay. The class given is cell-based. As to conditions: hTERT-BJ cells. An outline of the steps:
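NCI protocol with minor modifications. Human tumour lines or fibroblasts in RPMI 1640 with 1 mM glutamine, 5% FBS and antibiotics, 37 °C, 5% CO2, low passage. DMSO stocks at 40 mM. Cells exposed for 48 h to serial decimal dilutions, 0.001–100 µM. GI50 in µM from at least two independent experiments, with SD.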

Data set [7] deals with SW1573. Description: Antiproliferative activity against human SW1573 cells incubated for 48 hrs in presence of P-gp and CYP3A4/5 inhibitor verapamil by sulforhodamine B assay. In kind it is functional. As to conditions: SW1573, 48 h. An outline of the steps: (§2)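 Wild-type and P-gp-overexpressing SW1573 cells were grown in RPMI 1640 with 1 mM glutamine, 5% FBS and antibiotics at 37 °C. Cells were exposed for 48 h to serial decimal dilutions, 0.001–100 µM, with or without 10 µM verapamil. GI50 values come from at least two independent experiments, with SD.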

The subject of data set [8] is SW1573. The experiment in a line: Antiproliferative activity against human SW1573 cells over-expressing P-gp incubated for 48 hrs in presence of P-gp and CYP3A4/5 inhibitor verapamil by sulforhodamine B assay. Conditions: SW1573, 48 h. In kind it is functional. The procedure, abridged: as §2
Data set [9] has as its system SW1573. Description: Resistance factor, ratio of GI50 for antiproliferative activity against human SW1573 cells over-expressing P-gp incubated for 48 hrs in presence of P-gp and CYP3A4/5 inhibitor verapamil by sulforhodamine assay to GI50 for antiproliferative activity against human SW1573 cells incubated for 48 hrs in presence of P-gp and CYP3A4/5 inhibitor verapamil by sulforhodamine B assay. In kind it is functional. The procedure, abridged: (§3)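 Resistance factor: GI50 in SW1573/PGP divided by GI50 in wild-type SW1573. Both came from 48 h exposure, with or without 10 µM verapamil. GI50 values are from at least two independent experiments.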

The subject of data set [10] is SW1573. Description: Antiproliferative activity against human SW1573 cells incubated for 48 hrs in absence of P-gp and CYP3A4/5 inhibitor verapamil by sulforhodamine B assay. The class given is functional. Conditions: SW1573, 48 h. The procedure, abridged: as §2
The test system of data set [11] is SW1573. The experiment in a line: Antiproliferative activity against human SW1573 cells over-expressing P-gp incubated for 48 hrs in absence of P-gp and CYP3A4/5 inhibitor verapamil by sulforhodamine B assay. The class given is functional. Conditions: SW1573, 48 h. The procedure, abridged:
as §2

Data set [12] deals with SW1573. Description: Resistance factor, ratio of GI50 for antiproliferative activity against human SW1573 cells over-expressing P-gp incubated for 48 hrs in absence of P-gp and CYP3A4/5 inhibitor verapamil by sulforhodamine B assay to GI50 for antiproliferative activity against human SW1573 cells incubated for 48 hrs in absence of P-gp and CYP3A4/5 inhibitor verapamil by sulforhodamine B assay. In kind it is functional. The procedure, abridged: as §3

The subject of data set [13] is HeLa. Description: Anticancer activity against human HeLa cells assessed as increase in ROS production at 10 uM measured after 48 hrs by ROS-GloTM H2O2 assay. The class given is functional, cell-based. The procedure, abridged:
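HeLa cells in RPMI 1640 with 1 mM glutamine, 5% FBS and antibiotics, 37 °C, 5% CO2. Exposed to compound at 1 or 10 µM for 48 h. ROS (H2O2) read with a non-lytic, HRP-free luminescent kit per the manufacturer.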

Data set [14] can be described thus: Selectivity index, ratio of GI50 for Cytotoxicity against human hTERT-BJ cells to ratio of GI50 for antiproliferative activity against human A549 cells. In kind it is toxicity, cell-based. Conditions: hTERT-BJ cells versus A549 cells, read-out: RatioGI50.
The nature of data set [15]: Selectivity index, ratio of GI50 for Cytotoxicity against human hTERT-BJ cells to ratio of GI50 for antiproliferative activity against human HBL100 cells.
Data set [16] in a line: Selectivity index, ratio of GI50 for Cytotoxicity against human hTERT-BJ cells to ratio of GI50 for antiproliferative activity against human HeLa cells. Conditions: hTERT-BJ cells versus HeLa cells, read-out: RatioGI50. In kind it is toxicity, cell-based.
Data set [17] can be described thus: Selectivity index, ratio of GI50 for Cytotoxicity against human hTERT-BJ cells to ratio of GI50 for antiproliferative activity against human T47D cells. As to conditions: hTERT-BJ cells versus T47D cells, read-out: RatioGI50. In kind it is toxicity, cell-based.
Data set [18] is described as follows: Selectivity index, ratio of GI50 for Cytotoxicity against human hTERT-BJ cells to ratio of GI50 for antiproliferative activity against human WiDr cells. In kind it is toxicity, cell-based. Conditions: hTERT-BJ cells versus WiDr cells, read-out: RatioGI50.

The source made the active and inactive calls. No cut-off for these calls is given here.

Turning to `Cc1cc(=O)oc2cc(N=C=[Se])ccc12`, the 50% growth inhibitory concentration (GI50) – broadly, the concentration that inhibits growth by half – worked out at 3.6 µM in data set [1]; 5 µM in [2]; 12 µM in data set [3]; 3.6 µM in data set [4]; 4.8 µM in [5]; 29 µM in data set [7]. The GI50 in [8] amounted to 24 µM; in data set [10], 27 µM; in [11], 29 µM. Besides, the GI50 at 48 h in data set [6] is 50 µM. In addition, the RatioGI50 in data set [9] is given as 0.9; in data set [12] it was 1.1; in [15], “<=14”. The outcome in data set [13] was Active. Besides, the selectivity ratio in [14], in data set [16], in data set [17] and in data set [18] was ≤ 14 throughout.
